Results from different studies.
Lines come from different studies, so protocols differ. pEC50, pIC50: −log10 of the molar value.

CCOC(=O)c1cn(CC)c2cc(N3CCC(C)CC3)c(F)cc2c1=O  pEC50 (Plasmodium falciparum; parasite growth; 3D7; 72 h, blood stage): 7.55
CN1CCN(c2ccnc(Nc3ccc4c(Nc5ccc(OCc6cccc(F)c6)c(Cl)c5)ccnc4c3)n2)CC1  pEC50 (Plasmodium falciparum; parasite growth; D6; drug-resistant strain, blood stage): 7.60
CS(=O)(=O)c1ccc2c(c1)C(=O)CCc1ccccc1C(=O)N2  pIC50 (L6; cell growth or viability): < 3.52
CCn1cc(-c2nc(C)no2)c(=O)c2cc(F)c(N3CCC(C)CC3)cc21  pEC50 (Plasmodium falciparum; parasite growth; 3D7; 72 h, blood stage): 7.72
O=C1Nc2ccccc2C(=O)CCc2ccccc21  pIC50 (L6; cell growth or viability): 4.28
CCn1cc(-c2ccccn2)c(=O)c2cc(F)c(N3CCC(C)CC3)cc21  pEC50 (Plasmodium falciparum; parasite growth; 3D7; 72 h, blood stage): < 5.00
COc1ccc(Nc2ccnc3cc(-c4cn[nH]c4)ccc23)cc1Cl  pEC50 (Plasmodium falciparum; parasite growth; D6; drug-resistant strain, blood stage): 6.60
CC(=O)Nc1cccc(-n2c(=O)n(C3CC3)c(=O)c3c(Nc4ccc(I)cc4F)n(C)c(=O)c(C)c32)c1  viability (SW1417; cell growth or viability, resazurin; 1.56 nM, 72 h): 80.5%
O=C1Nc2ccccc2C(=O)CCc2ccc(O)cc21  pIC50 (L6; cell growth or viability): 3.70
CN1CCN(S(=O)(=O)c2ccc(-c3ccc4c(Nc5ccc(C(F)(F)F)nc5)ccnc4c3)cc2)CC1  pEC50 (Plasmodium falciparum; parasite growth; D6; drug-resistant strain, blood stage): 6.80
